Test results reported in ChEMBL document CHEMBL1140454, “Conformationally constrained analogues of 2-arachidonoylglycerol” (Bioorg Med Chem Lett, 2007).

Assays:
[1] = target: T1, Fatty-acid amide hydrolase 1 (Rattus norvegicus) (UniProt P97612); experiment: Activity of partially purified Sprague-Dawley rat FAAH assessed as substrate hydrolysis
T1 sequence (whole entry): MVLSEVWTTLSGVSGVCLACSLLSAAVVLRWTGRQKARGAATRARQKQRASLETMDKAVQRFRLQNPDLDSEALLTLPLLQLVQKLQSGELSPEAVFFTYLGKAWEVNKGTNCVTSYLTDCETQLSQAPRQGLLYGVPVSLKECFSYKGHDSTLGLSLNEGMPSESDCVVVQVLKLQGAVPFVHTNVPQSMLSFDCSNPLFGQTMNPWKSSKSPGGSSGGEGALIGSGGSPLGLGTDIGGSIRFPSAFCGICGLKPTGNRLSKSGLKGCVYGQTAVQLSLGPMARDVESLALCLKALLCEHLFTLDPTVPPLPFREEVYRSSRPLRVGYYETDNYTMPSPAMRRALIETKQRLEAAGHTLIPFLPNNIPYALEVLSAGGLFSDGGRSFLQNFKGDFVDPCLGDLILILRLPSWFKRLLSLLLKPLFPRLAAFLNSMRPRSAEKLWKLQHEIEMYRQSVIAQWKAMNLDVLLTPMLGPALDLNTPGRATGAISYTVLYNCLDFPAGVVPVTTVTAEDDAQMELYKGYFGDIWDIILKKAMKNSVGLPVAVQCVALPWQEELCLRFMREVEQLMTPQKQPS

[2] = target: T2, Monoglyceride lipase (Rattus norvegicus) (UniProt Q8R431); experiment: Activity of partially purified Sprague-Dawley rat MGL assessed as substrate hydrolysis
T2 sequence (whole entry): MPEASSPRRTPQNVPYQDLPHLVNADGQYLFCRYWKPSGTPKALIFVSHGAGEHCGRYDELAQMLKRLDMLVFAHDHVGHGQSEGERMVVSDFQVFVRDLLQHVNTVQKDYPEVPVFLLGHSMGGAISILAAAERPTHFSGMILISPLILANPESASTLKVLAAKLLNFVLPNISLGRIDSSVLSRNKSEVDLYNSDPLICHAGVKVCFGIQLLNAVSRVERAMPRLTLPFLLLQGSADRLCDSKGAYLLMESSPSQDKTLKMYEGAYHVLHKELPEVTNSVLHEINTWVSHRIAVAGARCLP

[3] = target: Cannabinoid receptor 2 (Mus musculus, UniProt P47936); experiment: Displacement of [3H]CP-55940 from mouse spleen CB2 receptor; format: tissue-based
In short: (§1)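 Competition-equilibrium binding against [3H]CP55940, using rat brain membranes for CB1 and mouse spleen membranes for CB2. Some CB1 runs used membranes pretreated with PMSF. IC50 came from nonlinear regression and Ki was calculated from IC50. Points were run in duplicate, with values from single experiments.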

[4] = target: Cannabinoid receptor 1 (Rattus norvegicus, UniProt P20272); experiment: Displacement of [3H]CP-55940 from rat brain CB1 receptor
In short: as §1

Cannabinoid receptor 2, sequence (P47936 whole entry): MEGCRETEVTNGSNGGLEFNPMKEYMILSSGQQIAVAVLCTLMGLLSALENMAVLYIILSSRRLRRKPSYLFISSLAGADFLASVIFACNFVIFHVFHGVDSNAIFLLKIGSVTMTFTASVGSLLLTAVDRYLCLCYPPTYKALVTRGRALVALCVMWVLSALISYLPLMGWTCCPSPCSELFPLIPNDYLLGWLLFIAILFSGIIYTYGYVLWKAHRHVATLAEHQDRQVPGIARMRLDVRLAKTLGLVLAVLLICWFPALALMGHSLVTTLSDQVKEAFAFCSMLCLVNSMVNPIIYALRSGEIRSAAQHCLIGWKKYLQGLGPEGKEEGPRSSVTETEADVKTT
Cannabinoid receptor 1, sequence (P20272 whole entry): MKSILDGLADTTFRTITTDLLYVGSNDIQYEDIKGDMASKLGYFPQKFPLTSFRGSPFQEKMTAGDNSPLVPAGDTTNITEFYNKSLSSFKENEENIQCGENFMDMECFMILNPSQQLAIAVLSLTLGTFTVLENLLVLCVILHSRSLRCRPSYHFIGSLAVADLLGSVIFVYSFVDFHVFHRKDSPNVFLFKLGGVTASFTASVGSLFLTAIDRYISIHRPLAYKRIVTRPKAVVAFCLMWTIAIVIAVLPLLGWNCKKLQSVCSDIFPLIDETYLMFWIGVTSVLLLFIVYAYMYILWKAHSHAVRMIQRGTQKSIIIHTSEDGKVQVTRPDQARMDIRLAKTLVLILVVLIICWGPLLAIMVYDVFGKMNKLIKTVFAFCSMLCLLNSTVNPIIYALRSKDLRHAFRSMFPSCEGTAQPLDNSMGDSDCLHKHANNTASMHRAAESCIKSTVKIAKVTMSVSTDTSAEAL

| Compound | hydrolysis [1] | hydrolysis [2] | Ki [3] | Ki [4] |
| --- | --- | --- | --- | --- |
| CCCCC/C=C\C/C=C\C/C=C\C/C=C\CCCC(=O)OC(CO)CO | 100% | 74% |  |  |
| CCCCC/C=C\C/C=C\C/C=C\C/C=C\CCCC(=O)O[C@@H]1[C@H](O)CCC[C@@H]1O | 2% | 2% |  |  |
| CCCCC/C=C\C/C=C\C/C=C\C/C=C\CCCC(=O)O[C@H]1[C@H](O)CCC[C@@H]1O | 78% | 19% |  |  |
| CCCCC/C=C\C/C=C\C/C=C\C/C=C\CCCC(=O)OC1C(O)CCCC1O (racemic) | 100% | 1% |  |  |
| CCCCC/C=C\C/C=C\C/C=C\C/C=C\CCCC(=O)OC1C(=O)CCCC1O (racemic; form 1) [listing 1 of 2 here] |  |  | 410 nM |  |
| CCCCC/C=C\C/C=C\C/C=C\C/C=C\CCCC(=O)OC1C(=O)CCCC1O (racemic; form 1) [listing 2 of 2 here] | 91% | 48% |  |  |
| CCCCC/C=C\C/C=C\C/C=C\C/C=C\CCCC(=O)OC1C(=O)CCCC1O (racemic; form 2) | 100% | 8% |  |  |
| CCCCC/C=C\C/C=C\C/C=C\C/C=C\CCCC(=O)OC1C(O)CCCC1O (single isomer, unassigned; (+)) [listing 1 of 2 here] |  |  | 370 nM | 360 nM |
| CCCCC/C=C\C/C=C\C/C=C\C/C=C\CCCC(=O)OC1C(O)CCCC1O (single isomer, unassigned; (+)) [listing 2 of 2 here] | 88% | 10% |  |  |
| CCCCC/C=C\C/C=C\C/C=C\C/C=C\CCCC(=O)OC1C(O)CCCC1O (single isomer, unassigned; (-)) [listing 1 of 2 here] |  |  | 1200 nM | 770 nM |
| CCCCC/C=C\C/C=C\C/C=C\C/C=C\CCCC(=O)OC1C(O)CCCC1O (single isomer, unassigned; (-)) [listing 2 of 2 here] | 88% | 13% |  |  |
